{"source": "ChEMBL document CHEMBL2203056", "about": "“Antimutagenic thio compounds from Sisymbrium officinale” (J Nat Prod, 2012)", "key": {"[1]": {"assay": "Cytotoxicity against Escherichia coli WP2 (trpE65 deltauvrApKM101) assessed as cell viability up to 10 to 300 ug/mL after 72 hrs in presence of 25 ug/plate 2-aminofluorene and metabolic activation system S9", "format": "ADME, organism-based", "details": "read-out: Activity"}, "[2]": {"assay": "Cytotoxicity against Escherichia coli WP2 (trpE65 deltauvrA) assessed as cell viability up to 10 to 300 ug/mL after 72 hrs in presence of 25 ug/plate 2-aminofluorene and metabolic activation system S9", "format": "ADME, organism-based", "details": "read-out: Activity"}, "[3]": {"assay": "Cytotoxicity against Escherichia coli WP2 (trpE65) assessed as cell viability up to 10 to 300 ug/mL after 72 hrs in presence of 25 ug/plate 2-aminofluorene and metabolic activation system S9", "format": "ADME, organism-based", "details": "read-out: Activity", "summary_of_the_method": "(§1)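 Viability check on the antimutagenicity mixtures. Culture, mutagen (MMS 1700 μg/plate; 2AA or 2AF 25 μg/plate with S9 mix), test substance and S9 mix or 0.1 M phosphate buffer were shaken 30 min at 37 °C. Mixtures were diluted to 2 × 10^3 cells/mL, plated in top agar on nutrient agar and incubated 72 h at 37 °C. Colonies counted and compared with the solvent-only negative control.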"}, "[4]": {"assay": "Cytotoxicity against Escherichia coli WP2 (trpE65 deltauvrApKM101) assessed as cell viability up to 10 to 300 ug/mL after 72 hrs in presence of 25 ug/plate 2-aminoanthracene and metabolic activation system S9", "format": "ADME, organism-based", "details": "read-out: Activity", "summary_of_the_method": "as §1"}, "[5]": {"assay": "Cytotoxicity against Escherichia coli WP2 (trpE65 deltauvrA) assessed as cell viability up to 10 to 300 ug/mL after 72 hrs in presence of 25 ug/plate 2-aminoanthracene and metabolic activation system S9", "format": "ADME, organism-based", "details": "read-out: Activity", "summary_of_the_method": "as §1"}, "[6]": {"assay": "Cytotoxicity against Escherichia coli WP2 (trpE65) assessed as cell viability up to 10 to 300 ug/mL after 72 hrs in presence of 25 ug/plate 2-aminoanthracene and metabolic activation system S9", "format": "ADME, organism-based", "details": "read-out: Activity"}, "[7]": {"test_system": "Escherichia coli", "assay": "Antimutagenic activity in Escherichia coli WP2 (trpE65) assessed as maximal inhibition of 2-aminofluorene-induced mutagenic effect at 10 to 300 ug/plate after 72 hrs in presence of metabolic activation system S9 by Ames test", "format": "functional", "summary_of_the_method": "(§2)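 Preincubation Ames test with E. coli WP2 strains, from 16 h overnight cultures at 37 °C (about 2 × 10^9 bacteria/mL). Culture, mutagen, test substance (DMSO, 2% v/v vehicle) and either S9 mix (phenobarbital/β-naphthoflavone-induced rat liver) or 0.1 M phosphate buffer were shaken 30 min at 37 °C. Mutagens were MMS 1700 μg/plate without S9, and 2AA or 2AF 25 μg/plate with S9. Then top agar with 0.5 mM tryptophan on minimal agar, 72 h at 37 °C; tryptophan-independent revertants scored. Inhibition = 100 − (T/M × 100). Triplicates, at least two experiments.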"}, "[8]": {"test_system": "Escherichia coli", "assay": "Antimutagenic activity in Escherichia coli WP2 (trpE65 deltauvrApKM101) assessed as maximal inhibition of 2-aminoanthracene-induced mutagenic effect at 10 to 300 ug/plate after 72 hrs in presence of metabolic activation system S9 by Ames test", "format": "functional", "summary_of_the_method": "as §2"}, "[9]": {"test_system": "Escherichia coli", "assay": "Antimutagenic activity in Escherichia coli WP2 (trpE65 deltauvrA) assessed as maximal inhibition of 2-aminoanthracene-induced mutagenic effect at 10 to 300 ug/plate after 72 hrs in presence of metabolic activation system S9 by Ames test", "format": "functional", "summary_of_the_method": "as §2"}, "[10]": {"assay": "Cytotoxicity against Escherichia coli WP2 (trpE65 deltauvrApKM101) assessed as cell viability up to 10 to 300 ug/mL after 72 hrs in presence of 1700 ug/plate methyl methane sulfonate", "format": "organism-based", "details": "Escherichia coli WP2 (trpE65 deltauvrApKM101) cells, read-out: Activity", "summary_of_the_method": "as §1"}, "[11]": {"assay": "Cytotoxicity against Escherichia coli WP2 (trpE65 deltauvrA) assessed as cell viability up to 10 to 300 ug/mL after 72 hrs in presence of 1700 ug/plate methyl methane sulfonate", "format": "organism-based", "details": "Escherichia coli WP2 (trpE65 deltauvrA) cells, read-out: Activity", "summary_of_the_method": "as §1"}, "[12]": {"assay": "Cytotoxicity against Escherichia coli WP2 (trpE65) assessed as cell viability up to 10 to 300 ug/mL after 72 hrs in presence of 1700 ug/plate methyl methane sulfonate", "format": "organism-based", "details": "Escherichia coli WP2 (trpE65) cells, read-out: Activity", "summary_of_the_method": "as §1"}, "[13]": {"test_system": "Escherichia coli", "assay": "Antimutagenic activity in Escherichia coli WP2 (trpE65 deltauvrApKM101) assessed as maximal inhibition of methyl methane sulfonate-induced mutagenic effect at 10 to 300 ug/plate after 72 hrs in absence of metabolic activation system S9 by Ames test", "format": "functional", "summary_of_the_method": "as §2"}, "[14]": {"test_system": "Escherichia coli", "assay": "Antimutagenic activity in Escherichia coli WP2 (trpE65 deltauvrA) assessed as maximal inhibition of methyl methane sulfonate-induced mutagenic effect at 10 to 300 ug/plate after 72 hrs in absence of metabolic activation system S9 by Ames test", "format": "functional", "summary_of_the_method": "as §2"}, "[15]": {"test_system": "Escherichia coli", "assay": "Antimutagenic activity in Escherichia coli WP2 (trpE65) assessed as maximal inhibition of methyl methane sulfonate-induced mutagenic effect at 10 to 300 ug/plate after 72 hrs in absence of metabolic activation system S9 by Ames test", "format": "functional", "summary_of_the_method": "as §2"}, "[16]": {"assay": "Solubility of the compound up to 110 ug/mL", "format": "physicochemical", "summary_of_the_method": "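Compounds dissolved in DMSO by sonication, stock up to 12 mg/mL. Insolubility in the final assay mixture judged as a precipitate visible to the unaided eye.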"}}}
{"smiles": "CC(C)/C(=N/OS(=O)(=O)O)S[C@@H]1O[C@H](CO)[C@@H](O)[C@H](O)[C@H]1O", "note": "[GLUCOPUTRANJIVIN]", "values": [{"measurement": "viability at 72 h", "setting": "[1]", "result": 93, "unit": "%"}, {"measurement": "viability at 72 h", "setting": "[2]", "result": 77, "unit": "%"}, {"measurement": "viability at 72 h", "setting": "[3]", "result": 77, "unit": "%"}, {"measurement": "viability at 72 h", "setting": "[4]", "result": 93, "unit": "%"}, {"measurement": "viability at 72 h", "setting": "[5]", "result": 77, "unit": "%"}, {"measurement": "viability at 72 h", "setting": "[6]", "result": 77, "unit": "%"}, {"measurement": "inhibition (INH)", "setting": "[7]", "result": 61.6, "unit": "%"}, {"measurement": "inhibition (INH)", "setting": "[8]", "result": 21.5, "unit": "%"}, {"measurement": "inhibition (INH)", "setting": "[9]", "result": 80.1, "unit": "%"}, {"measurement": "viability at 72 h", "setting": "[10]", "result": 80, "unit": "%"}, {"measurement": "viability at 72 h", "setting": "[11]", "result": 82, "unit": "%"}, {"measurement": "viability at 72 h", "setting": "[12]", "result": 80, "unit": "%"}, {"measurement": "inhibition (INH)", "setting": "[13]", "result": 38.5, "unit": "%"}, {"measurement": "inhibition (INH)", "setting": "[14]", "result": 44.6, "unit": "%"}, {"measurement": "inhibition (INH)", "setting": "[15]", "result": 32.8, "unit": "%"}, {"measurement": "solubility", "setting": "[16]", "result": "soluble"}]}
{"smiles": "CC(C)N=C=S", "note": "[ISOPROPYL ISOTHIOCYANATE]", "values": [{"measurement": "viability at 72 h", "setting": "[1]", "result": 93, "unit": "%"}, {"measurement": "viability at 72 h", "setting": "[2]", "result": 77, "unit": "%"}, {"measurement": "viability at 72 h", "setting": "[3]", "result": 77, "unit": "%"}, {"measurement": "viability at 72 h", "setting": "[4]", "result": 93, "unit": "%"}, {"measurement": "viability at 72 h", "setting": "[5]", "result": 77, "unit": "%"}, {"measurement": "viability at 72 h", "setting": "[6]", "result": 77, "unit": "%"}, {"measurement": "inhibition (INH)", "setting": "[7]", "result": 57.9, "unit": "%"}, {"measurement": "inhibition (INH)", "setting": "[8]", "result": 18.6, "unit": "%"}, {"measurement": "inhibition (INH)", "setting": "[9]", "result": 81.9, "unit": "%"}, {"measurement": "viability at 72 h", "setting": "[10]", "result": 80, "unit": "%"}, {"measurement": "viability at 72 h", "setting": "[11]", "result": 82, "unit": "%"}, {"measurement": "viability at 72 h", "setting": "[12]", "result": 80, "unit": "%"}, {"measurement": "inhibition (INH)", "setting": "[13]", "result": 32.9, "unit": "%"}, {"measurement": "inhibition (INH)", "setting": "[14]", "result": 45.7, "unit": "%"}, {"measurement": "inhibition (INH)", "setting": "[15]", "result": 9.7, "unit": "%"}, {"measurement": "solubility", "setting": "[16]", "result": "soluble"}]}
